VIM-2 inhibitor: blocks Pseudomonas aeruginosa VIM-2 metallo-beta-lactamase; purified VIM-2, nitrocefin hydrolysis, epi-absorbance fluorescence; inhibition, % at 5.6 µM; 290,000 compounds, 0.89% hits; AID 1527;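 active = inhibition above the mean of all tested compounds plus 3 SD, cutoff set per screening run, cut at about 7.5% in these data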;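 also: red hydrolysis product quenches plate fluorescence so inhibitors raise well fluorescence; 0% = enzyme with DMSO and 100% = DMSO without enzyme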
IMP-1 inh: blocks Pseudomonas aeruginosa IMP-1 metallo-beta-lactamase | purified IMP-1, nitrocefin hydrolysis, epi-absorbance fluorescence | inhibition, % at 5.6 µM | 290,000 compounds, 0.45% hits | AID 1556;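 active = inhibition above the mean plus 3 SD of all compounds in the same screening run, cut at about 4.5% in these data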;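 also: 0% = IMP-1 with DMSO and 100% = DMSO wells lacking enzyme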
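System: purified recombinant IMP-1 beta-lactamase. Medium: Zinc- and detergent-supplemented HEPES buffer, pH 7.1. Compound: one 5.6 µM dose […]. Schedule: 15 min preincubation plus 25 min reaction at 25 °C. Technique: Epi-absorbance fluorescence, 480 nm excitation, 530 nm emission.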
MLLE-PAM2 inh: inhibitors of microRNA-mediated deadenylation, human PABP1 MLLE binding; P11940; GST-MLLE / FITC-PAM2 fluorescence polarization; inhibition, % at 20 µM; 360,000 compounds, 0.36% hits; AID 588489; in the data active = inhibition above about 35%, passing the limit was not always enough;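 also: plate controls were DMSO wells with GST-MLLE for no effect and wells lacking GST-MLLE protein for full effect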
PABP polyA inh: blocks human PABP binding to poly(A) RNA; P11940; fluorescence polarization; calls only at 35 µM; 290,000 compounds, 1% hits; AID 2014;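 also: calls also rest on retests at 20 µM and on dose response follow-up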
eIF4H inh: inhibitors of RNA binding by human eIF4H; eIF4H fluorescence polarization binding assay; Q15056; inhibition, % at 35 µM; 290,000 compounds, 0.94% hits;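 also: calls also rest on retests at 20 µM and on dose response follow-up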
* = called active by the depositor; i = inactive; ? = inconclusive; nt = no result shown; + = active, no number; ! = not active in a repeat. A selection: hits, their analogues and other compounds. The true share with any hit is near 2.2%. Unless noted, no rule for the calls is given here.

SMILES	VIM-2 inhibitor	IMP-1 inh	MLLE-PAM2 inh	PABP polyA inh	eIF4H inh
O=C(NCCc1c[nH]c2ccccc12)c1ccco1	0	-1	-12	i	-7
O=C1c2ccccc2C(=O)N1CCCCN(C(=O)c1cc([N+](=O)[O-])cc([N+](=O)[O-])c1)c1ccc(Cl)cc1	-2	-2	-7	i	-6
COc1ccc(-c2cc(C(=O)N3CCN(c4ccccc4)CC3)c3ccccc3n2)cc1	0	-3	11	+	57*
CCN(Cc1ccncc1)Cc1c(O)ccc2cc(Br)ccc12	-2	-2	8	i	9
O=C(CN1C(=O)NC2(CCCC2)C1=O)Nc1ccc(F)c(Cl)c1	-2	-2	5	i	3
CC1CCc2c(sc(NC(=O)c3ccc(Cn4cc([N+](=O)[O-])cn4)o3)c2C#N)C1 (stereo not drawn)	-2	0	2	+	76*
COc1ccc(S(=O)(=O)N[C@@H](CSCc2ccccc2)C(=O)O)cc1	1	-2	-3	i	-1
O=C1/C(=C/c2ccco2)CCc2ccccc21	2	3	0	i	81
COc1ccccc1C(=O)NC(CCSC)C(=O)NCc1ccccn1 (stereo not drawn)	nt	nt	2	nt	nt
N#C/C(=C\c1ccc(Sc2ccc(Cl)cc2)o1)c1nc2ccccc2[nH]1	-2	-3	-45	+	58*
COc1cc(/C=C2\C(=O)N(c3ccccc3)N=C2C)ccc1Oc1ccc([N+](=O)[O-])cc1[N+](=O)[O-]	-3	-3	4	+	+
Cn1c(C(=O)NCCCN2CCN(c3ccccc3F)CC2)cc2c(=O)[nH]c3ccccc3c21	11*	-6	-7	i	0
CCC(C)NC(=O)Nc1ccc(C)cc1C (stereo not drawn)	-1	-2	8	i	-15
O=C(CSc1nc2c(c(=O)n1-c1ccc(F)cc1)SCC2)NCc1ccco1	-1	-2	45*	i	2
CCn1nc(C)cc1C(=O)NC1CCCc2c1cnn2-c1ccc(C)c(C)c1 (stereo not drawn)	0	-2	6	i	-7
O=C(C1=C[C@@H]2[C@H]3C(=O)N(c4cccc(Cl)c4)C(=O)[C@H]3[C@@H](C(=O)c3ccc(Cl)cc3)N2C=C1)c1ccccc1	-4	-3	-30	i	44
O=C(COC(=O)c1ccccc1NCCO)NCc1cccs1	nt	nt	-5	nt	nt
Cc1ccc(NC(=O)CN2C(=O)S/C(=C\c3cccn3-c3cccc(C(=O)O)c3)C2=O)cc1C	-4	0	-4	+	70
CCOC(=O)CC1=C(C(=O)OCC)C(c2ccc(OC)cc2OC)C(C#N)=C(N)O1 (stereo not drawn)	-1	-1	10	i	60
CCOC(=O)c1cc2c(c(-c3cccc(C#Cc4ccc(OC)c(OC)c4)c3)n1)[C@@H](CCO)N(S(=O)C(C)(C)C)C2 (stereo partly drawn)	nt	nt	6	nt	nt
Cc1n(C)c2cc(Cl)ccc2[n+]1Cc1ccccc1	0	2	-118	i	29
O=C(Cn1nc(C(F)F)cc1C(F)F)NNC(=S)Nc1ccc([N+](=O)[O-])cc1	-7	-4	29	i	4
CCc1c(C)sc(NC(=O)c2cc(C3CC3)on2)c1C#N	nt	nt	36*	i	-8
Nc1c(C(=O)Nc2ccccc2)sc2nc3c(c(-c4ccco4)c12)CCC3	-2	-1	3	+	84*
Clc1ccc(OCCSc2ncccn2)c2ccccc12	-2	-2	-4	i	-7
SMILES	VIM-2 inhibitor	IMP-1 inh	MLLE-PAM2 inh	PABP polyA inh	eIF4H inh
O=C(O)c1cc(-c2ccco2)nc2ccc(Br)cc12	-4	-3	24	+!	87*
CN(C)NC(=S)Nc1ccc2nc(-c3ccccn3)c(-c3ccccn3)nc2c1	-1	-1	9	i	?
CC(=O)Nc1cc(C)nn1-c1nc(C)cc(C)n1	9.3*	0	4	i	-7
O=C(Nc1nccs1)c1ccc(S(=O)(=O)N2CCOCC2)cc1	-3	-3	-13	i	0
Cc1cc(NC(=O)c2ccc3c(c2)OCO3)no1	1	4.7*	-10	i	-2
O=C(Cc1cnn(-c2ccccc2)c1)c1ccc(O)c(O)c1O	-2	-2	21	+	86*
CCOc1ccc(-n2ccnc(SCC(=O)Nc3ccc(OC)cc3OC)c2=O)cc1	nt	nt	31	nt	nt
COc1ccc(-n2ccnc(SCC(=O)NC3CCCC3)c2=O)cc1OC	nt	nt	51*	nt	nt
Oc1ccccc1C=Nc1ccccc1-c1nc2ccccc2[nH]1	-3	-2	-9	+	5.7*
N#Cc1c(-c2ccccc2Cl)cc(-c2ccccc2)nc1Br	-3	-1	3	i	7
